# Experimental data published in ChEMBL document CHEMBL4270630.
# Legend:
# Influenza A virus [1] = test: Antiviral activity against Influenza A virus A/Virginia/ATCC3/2009(H1N1pdm) infected in MDCK cells after 3 days by MTS assay; type: functional, organism-based, Influenza A virus (A/Virginia/03/2009(H1N1)); conditions: 72 h
# In short: (§1)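 Semi-confluent MDCK cells were infected at an MOI of 0.0004 PFU/cell in Ultra-MDCK infection medium with 2 μg/mL TPCK-trypsin, together with compounds. After 3 days at 35 °C, CPE was scored by microscopy and confirmed by MTS formazan viability. EC50 is the concentration giving 50% inhibition of virus-induced CPE. Values are means of two to five independent tests.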
# Influenza A virus [2] = test: Antiviral activity against Influenza A virus A/PR/8/34(H1N1) infected in MDCK cells assessed as reduction in virus-induced cytopathic effect after 3 days by microscopic method; type: functional, organism-based, A/Puerto Rico/8/1934(H1N1); conditions: Influenza A virus, A/Puerto Rico/8/1934(H1N1), MDCK, 72 h; in short: as §1
# Influenza B virus [3] = test: Antiviral activity against Influenza B virus B/HK/05/72 infected in MDCK cells assessed as reduction in virus-induced cytopathic effect after 3 days by microscopic method; type: functional, organism-based; conditions: B/Hong Kong/05/1972, MDCK, 72 h; in short: as §1
# Influenza B virus [4] = test: Antiviral activity against Influenza B virus B/HK/05/72 infected in MDCK cells after 3 days by MTS assay; type: functional, organism-based; conditions: B/Hong Kong/05/1972, MDCK, 72 h; in short: as §1
# Influenza A virus [5] = test: Antiviral activity against Influenza A virus A/Virginia/ATCC3/2009(H1N1pdm) infected in MDCK cells assessed as reduction in virus-induced cytopathic effect after 3 days by microscopic method; type: functional, organism-based, Influenza A virus (A/Virginia/03/2009(H1N1)); conditions: 72 h; in short: as §1
# Influenza A virus [6] = test: Antiviral activity against Influenza A virus A/PR/8/34(H1N1) infected in MDCK cells after 3 days by MTS assay; type: functional, organism-based, A/Puerto Rico/8/1934(H1N1); conditions: Influenza A virus, A/Puerto Rico/8/1934(H1N1), MDCK, 72 h; in short: as §1
# [7] = (§2) Cytotoxicity against MDCK cells assessed as reduction in cell viability after 3 days by MTS assay; type: cell-based, Canis lupus familiaris; conditions: dog, MDCK cells
# [8] = Cytotoxicity against MDCK cells assessed as alteration in cell morphology after 3 days by microscopic method; type: cell-based, Canis lupus familiaris; conditions: dog
# In short: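 Mock-infected MDCK cells were treated with compounds in parallel with the antiviral assay, 3 days at 35 °C. MCC is the concentration causing minimal change in cell morphology by microscopy. CC50 is the 50% cytotoxic concentration by MTS formazan viability assay.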
# H3N2 subtype [9] = test: Antiviral activity against Influenza A virus A/HK/7/87(H3N2) infected in MDCK cells after 3 days by MTS assay; type: functional, organism-based; conditions: A/Hong Kong/7/1987(H3N2), 72 h; in short: as §1
# H3N2 subtype [10] = test: Antiviral activity against Influenza A virus A/HK/7/87(H3N2) infected in MDCK cells assessed as reduction in virus-induced cytopathic effect after 3 days by microscopic method; type: functional, organism-based; conditions: A/Hong Kong/7/1987(H3N2), 72 h; in short: as §1
# Influenza B virus [11] = test: Antiviral activity against Influenza B virus B/Ned/537/05 infected in MDCK cells after 3 days by MTS assay; type: functional, organism-based; conditions: B/Ned/537/05, MDCK, 72 h
# In short: (§3)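 Semi-confluent MDCK cells were infected at an MOI of 0.0004 PFU/cell in Ultra-MDCK infection medium with 2 μg/mL TPCK-trypsin, together with compounds. After 3 days at 35 °C, CPE was scored by microscopy and confirmed by MTS formazan viability. Values are means of two to five independent tests.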
# [12] = Cytotoxicity against human A549 cells assessed as changes in cell morphology after 3 days by microscopic method; type: cell-based
# In short: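 Mock-infected A549 cells were incubated with compounds for 3 days. MCC is the concentration causing minimal change in cell morphology by microscopy.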
# [13] = Cytotoxicity against HEL299 cells assessed as changes in cell morphology after 5 days by microscopic method; type: cell-based, HEL 299; conditions: human
# In short: (§4)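 Confluent HEL 299 cells in medium with 2% FCS were exposed to HCoV-229E (100 CCID50/well) together with compounds and held for 5 days at 35 °C. EC50 (CPE reduction) and MCC (minimal morphology change) were determined by microscopy. SI is MCC/EC50.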
# MDCK = test: as §2; type: cell-based, Canis lupus familiaris; conditions: dog, mdck, 72 h
# Human coronavirus 229E [14] = test: Antiviral activity against Human coronavirus 229E infected in human A549 cells assessed as reduction in virus RNA level after 3 days by qRT-PCR method; type: functional; conditions: A549, 72 h
# In short: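 Confluent A549 cells were infected with HCoV-229E in 2% FCS medium with compounds present. The inoculum was removed at 1 h and compounds were kept on at 35 °C. Supernatants were harvested at day 3, lysed at 75 °C for 10 min, and viral genome copies counted by one-step qRT-PCR.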
# Influenza B virus [15] = test: Antiviral activity against Influenza B virus B/Ned/537/05 infected in MDCK cells assessed as reduction in virus-induced cytopathic effect after 3 days by microscopic method; type: functional, organism-based; conditions: B/Ned/537/05, MDCK, 72 h; in short: as §3
# Human coronavirus 229E [16] = test: Antiviral activity against Human coronavirus 229E infected in HEL299 cells assessed as reduction in virus induced cytopathic effect after 5 days by microscopic method; type: functional, organism-based; conditions: HEL 299, 120 h; in short: as §4
Compound,EC50 (Influenza A virus [1]),EC50 (Influenza A virus [2]),EC50 (Influenza B virus [3]),EC50 (Influenza B virus [4]),EC50 (Influenza A virus [5]),EC50 (Influenza A virus [6]),CC50 at 72 h [7],MCC at 72 h [8],EC50 (H3N2 subtype [9]),EC50 (H3N2 subtype [10]),EC50 (Influenza B virus [11]),MCC at 72 h [12],MCC at 120 h [13],CC50 (MDCK),EC90 (Human coronavirus 229E [14]),EC99 (Human coronavirus 229E [14]),EC50 (Influenza B virus [15]),EC50 (Human coronavirus 229E [16])
CC(=O)N[C@H]1[C@H](O[C@@H]2c3ccc(c(Cl)c3)Oc3cc4cc(c3O)Oc3ccc(cc3Cl)C[C@H]3NC(=O)[C@H](n5cc(CCOc6c7cc(C(C)(C)C)cc6Cc6cc(C(C)(C)C)cc(c6O)Cc6cc(C(C)(C)C)cc(c6O)Cc6cc(C(C)(C)C)cc(c6O)C7)nn5)c5ccc(O)c(c5)Oc5cc(O)cc(c5)[C@H](NC3=O)C(=O)N[C@H]4C(O)N[C@H]3C(=O)N[C@H]2C(=O)N[C@@H](C(=O)O)c2cc(O)cc(O)c2-c2cc3ccc2O)O[C@H](CO)[C@@H](O)[C@@H]1O (stereo not given in full),6.7 µM,> 100 µM,> 100 µM,5.7 µM,8.9 µM,43 µM,≥ 58 µM,≥ 20 µM,5.2 µM,> 100 µM,–,–,–,–,–,–,–,–
CCCCCCCCCCCCCCCCOCc1cn([C@H]2C(=O)N[C@@H]3Cc4ccc(c(Cl)c4)Oc4cc5cc(c4O)Oc4ccc(cc4Cl)[C@@H](O[C@@H]4O[C@H](CO)[C@@H](O)[C@H](O)[C@H]4NC(C)=O)[C@H]4NC(=O)[C@H](NC(O)[C@@H]5NC(=O)[C@@H](NC3=O)c3cc(O)cc(c3)Oc3cc2ccc3O)c2ccc(O)c(c2)-c2c(O)cc(O)cc2[C@H](C(=O)O)NC4=O)nn1 (stereo not given in full),1.8 µM,1.6 µM,1.8 µM,1.3 µM,1.8 µM,1.8 µM,7.6 µM,≥ 4 µM,≤ 1.6 µM,≤ 8.9 µM,–,–,–,–,–,–,–,–
CCCCCCOCc1cn([C@H]2C(=O)N[C@@H]3Cc4ccc(c(Cl)c4)Oc4cc5cc(c4O)Oc4ccc(cc4Cl)[C@@H](O[C@@H]4O[C@H](CO)[C@@H](O)[C@H](O)[C@H]4NC(C)=O)[C@H]4NC(=O)[C@H](NC(O)[C@@H]5NC(=O)[C@@H](NC3=O)c3cc(O)cc(c3)Oc3cc2ccc3O)c2ccc(O)c(c2)-c2c(O)cc(O)cc2[C@H](C(=O)O)NC4=O)nn1 (stereo not given in full),> 100 µM,> 100 µM,17 µM,11 µM,> 100 µM,> 100 µM,53 µM,≥ 20 µM,13 µM,15 µM,–,–,–,–,–,–,–,–
CC(=O)N[C@H]1[C@H](O[C@@H]2c3ccc(c(Cl)c3)Oc3cc4cc(c3O)Oc3ccc(cc3Cl)C[C@H]3NC(=O)[C@H](n5cc(COc6cccc7ccccc67)nn5)c5ccc(O)c(c5)Oc5cc(O)cc(c5)[C@H](NC3=O)C(=O)N[C@H]4C(O)N[C@H]3C(=O)N[C@H]2C(=O)N[C@@H](C(=O)O)c2cc(O)cc(O)c2-c2cc3ccc2O)O[C@H](CO)[C@@H](O)[C@@H]1O (stereo not given in full),4.4 µM,11 µM,15 µM,6.6 µM,11 µM,11 µM,47 µM,20 µM,8 µM,15 µM,–,–,–,–,–,–,–,–
CC(=O)N[C@H]1[C@H](O[C@@H]2c3ccc(c(Cl)c3)Oc3cc4cc(c3O)Oc3ccc(cc3Cl)C[C@H]3NC(=O)[C@H](n5cc(COC[C@H]6O[C@@H]7OC(C)(C)O[C@@H]7[C@H]7OC(C)(C)O[C@H]76)nn5)c5ccc(O)c(c5)Oc5cc(O)cc(c5)[C@H](NC3=O)C(=O)N[C@H]4C(O)N[C@H]3C(=O)N[C@H]2C(=O)N[C@@H](C(=O)O)c2cc(O)cc(O)c2-c2cc3ccc2O)O[C@H](CO)[C@@H](O)[C@@H]1O (stereo not given in full),43 µM,52 µM,39 µM,29 µM,45 µM,47 µM,> 100 µM,≥ 100 µM,24 µM,39 µM,–,–,–,–,–,–,–,–
CCCCCCCCCCCCOCc1cn([C@H]2C(=O)N[C@@H]3Cc4ccc(c(Cl)c4)Oc4cc5cc(c4O)Oc4ccc(cc4Cl)[C@@H](O[C@@H]4O[C@H](CO)[C@@H](O)[C@H](O)[C@H]4NC(C)=O)[C@H]4NC(=O)[C@H](NC(O)[C@@H]5NC(=O)[C@@H](NC3=O)c3cc(O)cc(c3)Oc3cc2ccc3O)c2ccc(O)c(c2)-c2c(O)cc(O)cc2[C@H](C(=O)O)NC4=O)nn1 (stereo not given in full),> 100 µM,> 100 µM,> 100 µM,> 100 µM,> 100 µM,> 100 µM,2.3 µM,9.3 µM,> 100 µM,> 100 µM,–,–,–,–,–,–,–,–
CC(=O)N[C@H]1[C@H](O[C@@H]2c3ccc(c(Cl)c3)Oc3cc4cc(c3O)Oc3ccc(cc3Cl)C[C@H]3NC(=O)[C@H](n5cc(CO[C@@H]6[C@H](OCc7ccccc7)[C@@H](OCc7ccccc7)[C@H](O[C@H]7[C@H](OCc8ccccc8)[C@@H](OCc8ccccc8)[C@H](Sc8ccccc8)O[C@@H]7COCc7ccccc7)O[C@@H]6COCc6ccccc6)nn5)c5ccc(O)c(c5)Oc5cc(O)cc(c5)[C@H](NC3=O)C(=O)N[C@H]4C(O)N[C@H]3C(=O)N[C@H]2C(=O)N[C@@H](C(=O)O)c2cc(O)cc(O)c2-c2cc3ccc2O)O[C@H](CO)[C@@H](O)[C@@H]1O (stereo not given in full),7.3 µM,> 100 µM,6.6 µM,4 µM,8.9 µM,> 100 µM,> 100 µM,≥ 20 µM,20 µM,8.9 µM,–,–,–,–,–,–,–,–
CCCCCCCCS(=O)(=O)N[C@H]1C(=O)N[C@@H]2Cc3ccc(c(Cl)c3)Oc3cc4cc(c3O)Oc3ccc(cc3Cl)[C@@H](O[C@@H]3O[C@H](CO)[C@@H](O)[C@H](O)[C@H]3NC(C)=O)[C@H]3NC(=O)[C@H](NC(O)[C@@H]4NC(=O)[C@@H](NC2=O)c2cc(O)cc(c2)Oc2cc1ccc2O)c1ccc(O)c(c1)-c1c(O)cc(O)cc1[C@H](C(=O)O)NC3=O (stereo not given in full),> 100 µM,1.9 µM,–,–,> 100 µM,2.5 µM,–,20 µM,2.4 µM,2 µM,> 100 µM,> 50 µM,≥ 20 µM,14 µM,5.7 µM,9.4 µM,4 µM,5.4 µM
